# In ChEMBL document CHEMBL3596186, “Synthesis and biological evaluation of diarylthiazole derivatives as antimitotic and antivascular agents with potent antitumor activity” (Bioorg Med Chem, 2015):
# The source made the active and inactive calls. No cut-off for these calls is given here.
# Legend:
# HepG2 [1] = test: Induction of apoptosis in human HepG2 cells assessed as necrotic cells at 1 uM after 24 hrs by annexin V/propidium iodide staining-based flow cytometry (reference value: 1.59%); type: functional
# [2] = Antiproliferative activity against human […] cells after 48 hrs by MTT assay; type: functional, cell-based
# Summary of the method: (§1)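 HCT116, HepG2, SMMC-7721, SK-OV-3 and A2780s grown in DMEM; A549 and MCF-7 in RPMI-1640; all with 10% FBS and penicillin/streptomycin at 37 °C, 5% CO2. Log-phase cells at 40,000-50,000 cells/mL treated with graded concentrations for 48 h. MTT 3 h, DMSO solubilization, A570. IC50 from percent growth versus untreated control; mean ± SEM of ≥3 independent dose-response experiments.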
# HCT-116 [3] = test: Induction of apoptosis in human HCT116 cells assessed as late apoptotic cells at 0.5 uM after 24 hrs by annexin V/propidium iodide staining-based flow cytometry (reference value: 1.71%); type: functional
# Summary of the method: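 HCT116 cells treated with compound or DMSO for 24 or 48 h, trypsinized, washed twice in PBS and dual-stained with annexin-V and PI. Analysed by flow cytometry: early apoptotic cells scored as annexin-V+/PI−, late apoptotic cells as annexin-V+/PI+.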
# SK-OV-3 = test: Antitumor activity against human SKOV3 cells xenografted in Balb/c athymic nude mouse assessed as tumor growth inhibition at 50 mg/kg, ip administered daily after 42 days; type: functional; conditions: SK-OV-3, ip, 1008 h, read-out: TGI
# Tubulin (Homo sapiens) = Tubulin (Homo sapiens) (UniProt P68371+Q9H4B7+P0DPH7+P68366+Q13509+Q71U36+P04350+Q3ZCM7+P07437+P68363+Q9BQE3+Q6PEY2+Q13885+Q9BVA1+Q9BUF5); test: Binding affinity to tubulin in human HepG2 cells at 5 uM after 4 hrs by EBI competition assay; type: cell-based
# Summary of the method: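 HepG2 cells seeded at 500,000 cells/well, allowed to adhere, then treated with compound for 4 h. EBI added at 100 µM for 1.5 h. Cell extracts (about 20 µg protein) run on 10% SDS-PAGE, blotted to PVDF, probed with anti-β-tubulin, detected by ECL with GAPDH as loading control. Read-out is loss of the faster-migrating β-tubulin–EBI adduct band.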
# HUVEC = test: Antivascular activity against HUVEC assessed as inhibition of tube formation after 8 hrs by Matrigel assay; type: functional, cell-based; conditions: Homo sapiens
# Summary of the method: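 Wells of prechilled plates coated with Matrigel and solidified 45 min at 37 °C. HUVECs (1 × 10^4) in EBM-2 containing compound (125-500 nM) seeded onto the gel and incubated 8 h at 37 °C. Capillary networks photographed at 100×; tubule numbers and line lengths counted manually.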
# HepG2 [4] = test: Induction of apoptosis in human HepG2 cells assessed as viable cells at 0.2 uM after 48 hrs by annexin V/propidium iodide staining-based flow cytometry (reference value: 89.8%); type: functional; conditions: HepG2, 48 h, read-out: Activity
# HCT-116 [5] = test: Cell cycle arrest in human HCT116 cells assessed as accumulation at G1 phase at 1 uM after 24 hrs by flow cytometry (reference value: 53.98%); type: functional
# HepG2 [6] = test: Induction of apoptosis in human HepG2 cells assessed as viable cells at 0.5 uM after 48 hrs by annexin V/propidium iodide staining-based flow cytometry (reference value: 89.8%); type: functional; conditions: HepG2, 48 h, read-out: Activity
# MCF7 [7] = test: Antiproliferative activity against human MCF7 cells after 48 hrs by MTT assay; type: functional, cell-based; conditions: MCF7, 48 h; summary of the method: as §1
# HCT-116 [8] = test: Induction of apoptosis in human HCT116 cells assessed as necrotic cells at 1 uM after 24 hrs by annexin V/propidium iodide staining-based flow cytometry (reference value: 3.49%); type: functional
# HCT-116 [9] = test: Induction of apoptosis in human HCT116 cells assessed as necrotic cells at 1 uM after 48 hrs by annexin V/propidium iodide staining-based flow cytometry (reference value: 3.49%); type: functional
# MCF7 [10] = test: Resistance ratio, ratio of IC50 for human doxorubicin-resistant MCF7 cells to IC50 for human MCF7 cells; type: functional
# Summary of the method: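 MTT assay: log-phase cells at 40,000-50,000 cells/mL in RPMI-1640 with 10% FBS, exposed to graded concentrations for 48 h, then MTT 3 h, DMSO solubilization, absorbance at 570 nm. IC50 from growth versus untreated control, at least three independent experiments. Ratio = resistant-line IC50 / parental-line IC50.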
# NCI-H1975 = test: Resistance ratio, ratio of IC50 for human gefitinib-resistant NCI-H1975 cells to IC50 for human HCC827 cells; type: functional
# HCT-116 [11] = test: Induction of apoptosis in human HCT116 cells assessed as viable cells at 0.5 uM after 24 hrs by annexin V/propidium iodide staining-based flow cytometry (reference value: 92%); type: functional; conditions: HCT-116, 24 h, read-out: Activity
# HepG2 [12] = test: Cell cycle arrest in human HepG2 cells assessed as accumulation at G2/M phase at 0.2 uM after 24 hrs by flow cytometry (reference value: 11.29%); type: functional
# HepG2 [13] = test: Induction of apoptosis in human HepG2 cells assessed as early apoptotic cells at 0.2 uM after 24 hrs by annexin V/propidium iodide staining-based flow cytometry (reference value: 0.87%); type: functional
# HepG2 [14] = test: Induction of apoptosis in human HepG2 cells assessed as late apoptotic cells at 0.5 uM after 48 hrs by annexin V/propidium iodide staining-based flow cytometry (reference value: 3.74%); type: functional
# A549 = test: Antiproliferative activity against human taxol-resistant A549 cells after 48 hrs by MTT assay; type: functional, cell-based; conditions: A549, 48 h
# Summary of the method: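 MCF-7/ADR (doxorubicin-resistant) and A549/T (taxol-resistant) cells in RPMI-1640 with 10% FBS and penicillin/streptomycin. Log-phase cells at 40,000-50,000 cells/mL exposed to graded concentrations for 48 h. MTT 3 h, DMSO solubilization, absorbance 570 nm. IC50 from percent growth versus untreated control; mean ± SEM of ≥3 independent experiments.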
# Mus musculus = test: Toxicity in Balb/c athymic nude mouse xenografted with human SKOV3 cells assessed as change in feeding and animal behavior at 20 to 50 mg/kg, ip administered daily; type: organism-based, SK-OV-3; conditions: in vivo
smiles,measurement,setting,value
CCOc1ccc(-c2nc(N)sc2-c2cc(OC)c(OC)c(OC)c2)cc1,Activity,HepG2 [1],0.79%
same,IC50,[2],23 nM
same,Activity,HCT-116 [3],10.8%
same,inhibition in vivo at 50 mg/kg,SK-OV-3,72.7%
same,Activity,Tubulin (Homo sapiens),inactive
same,Activity,HUVEC,Dose-dependent effect
same,viability at 0.2 µM,HepG2 [4],28.5%
same,Activity,HCT-116 [5],13.06%
same,viability at 0.5 µM,HepG2 [6],29.6%
same,IC50,MCF7 [7],100 nM
same,Activity,HCT-116 [8],3.15%
same,Activity,HCT-116 [9],4.06%
same,Ratio IC50,MCF7 [10],1.9
same,Ratio IC50,NCI-H1975,2.24
same,viability at 0.5 µM,HCT-116 [11],74.5%
same,Activity,HepG2 [12],19.56%
same,Activity,HepG2 [13],10.08%
same,Activity,HepG2 [14],4.38%
same,IC50,A549,43 nM
same,Activity,Mus musculus,Non-toxic
